For 167 variants, yeast fitness results are on record in the RNAGym collection of RNA variant scans (doi:10.1126/science.aae0568).

This sample holds only a part of the variants without activity. Where only a bound is given, the exact number is not on record here.

The labels stand for the following.
B1: tRNA (parent)
chain: GUUCCGUUGGCGUAAUGGUAACGCGUCUCCCUCCUAAGGAGAAGACUGCGGGUUCGAGUCCCGUACGGAACG

In the series the parent is B1. The experiment in a line: yeast fitness relative to wild type (ratio to wild type); higher = fitter; tRNA-Arg(CCU), competitive growth, 37 C, YPD. In a few lines:
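Gene amplicons from the start population and from each of six end populations were read by 100-nucleotide paired-end sequencing. Those end populations came from pooled Saccharomyces cerevisiae strains carrying tRNA-Arg(CCU) gene variants at the native locus, competed in YPD at 37°C for 24 hours. Fitness relative to wild type was worked out from changes in genotype frequencies. Genotypes needed ≥ 100 starting reads, and estimates < 0.5 were set to 0.5.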
As to C5U A14G C24U U32G A43G C66U, the yeast fitness is at most 0.5. Consider C5U A57C G58C U59G C66U, for which the yeast fitness was at most 0.5. The figure for C5U A37U A42U U59A is 0.537. For C5U C11U G25A A37G C46G G51C A57C C61U, the yeast fitness was at most 0.5.

Consider C5U A40G A43G C55U, for which the yeast fitness is at most 0.5. The figure for C5U A14C A42G A65C is at most 0.5; for C5G U35A G63C it is at most 0.5; for C5U A21U C30G it is 0.632. Turning to C5U A45C G58C, the yeast fitness is 0.977. The figure for C5U A37C C46G C60U is at most 0.5; for C5U A36C A43G U54A C55G A69U it is at most 0.5; for C5U A20U C55G G68A it is at most 0.5. Regarding C5U A21G A37G G39C G44C C46A U54C A65C, the yeast fitness was at most 0.5. Turning to C5U A57C, the yeast fitness is 0.659. On to C5U A57G, for which the yeast fitness worked out at 0.807. Consider C5U A20U C24U C27U A45G, for which the yeast fitness was at most 0.5. As for C5U A20G A21G C31U, the yeast fitness was at most 0.5. The figure for C5U A20G G44C is 0.764; for C5U A14U C27G G38C G63A it is at most 0.5. With C5G U47A G52A G68C, the yeast fitness was at most 0.5.

On to C5U A21C G23A C49A G52A G56C A57C, for which the yeast fitness turned out to be 0.508. The figure for C5U C11U C24G C61U C62G A65C is at most 0.5. The figure for C5U C11A A69U is at most 0.5. As to C5G U35A C60A, the yeast fitness is at most 0.5. The figure for C5U A45C C55U G68C is 0.57. As to C5U A37G A43C C46U C62U, the yeast fitness is at most 0.5. The figure for C5U A14C C46G is 0.561; for C5U A14C C46A it is 0.548. With C5U A43U G56C G68U, the yeast fitness worked out at 0.635. The figure for C5U A43C A69C is 0.802; for C5U A14C C31A A40U C60A it is at most 0.5; for C5U A37G A43C C62U it is 0.541.

Regarding C5G U47C C61G, the yeast fitness is 0.519. The figure for C5U A21G G25A A42U G58A is 0.744; for C5G U59A A65G it is 0.667; for C5U A20U U26A C34U C49A A57C C62U it is at most 0.5.

Turning to C5U A37U G56C, the yeast fitness is 0.686. The figure for C5U A57C C62U is 0.54; for C5U A21G A42U G50C it is at most 0.5. The figure for C5U A20U A70U is 0.842. Take C5G U47C C61A G68U: the yeast fitness was at most 0.5.

C5U A15U A21G C49U: the yeast fitness is at most 0.5. Consider C5U C11A C24G C27G A36U G38C G67C, for which the yeast fitness was at most 0.5. The figure for C5U A40G is 1.01; for C5U A40U it is 0.833; for C5U A45U G56A it is 0.715. The figure for C5U A14G U28C U64C is at most 0.5; for C5U A14C C29U C33A C49U C55G it is at most 0.5; for C5U C11U A15C U28A C62U C66A it is at most 0.5. The figure for C5U C11U A36U C66U is at most 0.5.

Turning to C5U C11A C24G C27G A36U G38C, the yeast fitness is at most 0.5. The figure for C5U A40U A42G is at most 0.5. The figure for C5U A21C U54C A65U is 0.643. As to C5U A15U G23C A45U C62A, the yeast fitness was at most 0.5. The figure for C5U A15U G51C C61G C62G is 0.776. The figure for C5U C11G C33A is 0.557; for C5U A37G A45C C61G A70U it is at most 0.5. The figure for C5U A37C U47C C61U is at most 0.5; for C5U A20G A43G A65U it is at most 0.5; for C5U A15C C27U C29U A57C it is at most 0.5. In the case of C5U A14G C46G A65U, the yeast fitness was at most 0.5. C5U A42G U47A: the yeast fitness came to 0.619. The figure for C5U C11U U28C C34G A40G A43G C46G G52A C55U C66U is at most 0.5; for C5U C11G C24U A42C A65C it is 0.605. C5U A21G C27U A69U: the yeast fitness was at most 0.5. In the case of C5U A40U A57U, the yeast fitness was at most 0.5. In the case of C5U C11U C46G, the yeast fitness amounted to 0.7. The figure for C5U C11U C46U is 0.752. C5U A43G A45G: the yeast fitness turned out to be 0.669. The figure for C5U C11A A14G is at most 0.5; for C5U A15C U32A U47C it is at most 0.5.

Turning to C5U A21G U28C A36G A69G, the yeast fitness worked out at 0.599. The figure for C5U A20C G68C is 0.542.

With C5U A43U C49U C61U, the yeast fitness is at most 0.5. The figure for C5U A43U C49U C61G is 0.532; for C5U A14G U16A C30U it is at most 0.5; for C5U A21G C24A A42C it is at most 0.5.

In the case of C5U A43U C49U C66U, the yeast fitness was at most 0.5.

C5U C11U A21G C24G A42U A43C U53G A57C: the yeast fitness is at most 0.5. The figure for C5U A14C C27U C33G C55G C61U is at most 0.5. The figure for C5U A70C is 1.06; for C5U A15G C46G it is 0.892; for C5U C11U G38A G58C C61U C66U it is 0.573. For the variant C5U C11A U54C G63A, the yeast fitness was at most 0.5. Turning to C5U C11G, the yeast fitness came out at 0.597.

Regarding C5G U35G C49A, the yeast fitness is at most 0.5. The figure for C5U A65G is 0.94; for C5U A20U G67A A70G it is 0.933. As for C5U A20G A37G G67A, the yeast fitness is at most 0.5. The figure for C5U C11U C33G A43C is at most 0.5. The figure for C5U A21G C24G U28G is at most 0.5; for C5G U47C U59A it is at most 0.5. Take C5G U35C G50C G56A A70U: the yeast fitness is at most 0.5. The figure for C5U A14U C49G A65U is at most 0.5; for C5U A43U C49U C61A C66U it is at most 0.5; for C5U A45C it is 1.06. The figure for C5U A15G C22G G41A A45U U47A C62U is at most 0.5; for C5U A14G A15U U28A C33G G41C G56A it is at most 0.5. On to C5U C11U A36U C60A, for which the yeast fitness is at most 0.5. Consider C5U A42G G51C, for which the yeast fitness came out at 0.549. Take C5U A14G A36G G68C: the yeast fitness is at most 0.5. The figure for C5G U53C is 0.866; for C5G U53A it is 0.658; for C5U A21U C30G A70U it is 0.651. Take C5U A20G C61U: the yeast fitness turned out to be 0.711. C5U C11G C24U A42C G67A: the yeast fitness is at most 0.5. The figure for C5U A37C G39C is at most 0.5. The figure for C5U A43U G48A C61G A70C is at most 0.5; for C5U A15U C29U C31U C34U it is 0.519; for C5U A14U C27G it is at most 0.5. The figure for C5U A14C A21G C30G C34U G39A C55U is at most 0.5; for C5U C11G U19G C24G C30U C61U it is at most 0.5. For the variant C5U C11G C24U A42C, the yeast fitness stood at 0.552. Take C5U A20C C31A C34G A57G A65U: the yeast fitness is 0.593.

Regarding C5U A45C C62U, the yeast fitness amounted to 0.768.

Consider C5U A45C C62A, for which the yeast fitness turned out to be 0.701.

For C5U A21G U26A, the yeast fitness was 0.738.

Consider C5U C11U A14C, for which the yeast fitness turned out to be 0.731. As for C5U A21U A57U A65U, the yeast fitness is at most 0.5. The figure for C5U A20G U32G C33G C55U is at most 0.5; for C5U A15C G18A U35C A42G it is at most 0.5; for C5U A36U G67A it is at most 0.5. The figure for C5U A42G A45G C55G is at most 0.5; for C5U A15G G17C C66U it is at most 0.5. The figure for C5U C11U A40U G48A C49U is 0.709. Regarding C5U A37U A69U, the yeast fitness came to 0.634. With C5G U32C G58C, the yeast fitness was 0.665.

Regarding C5U A21U C33U C62U A70C, the yeast fitness was at most 0.5. On to C5U A20U C62A G67A A70G, for which the yeast fitness amounted to 0.747. Turning to C5U A14U A21G G68C, the yeast fitness came to 0.588.

For the variant C5G U47A C62G G63A, the yeast fitness was at most 0.5.

For the variant C5U C11U A14G A15G G48C, the yeast fitness is at most 0.5.

Take C5U A21U A57U C60A G68C: the yeast fitness was 0.566. The figure for C5G U64C is 0.978; for C5U A21G C22G A43U it is 0.533; for C5U A15C G18A G23A U35C A42G C49A it is at most 0.5.

For C5U A21U C30G C60G A70C, the yeast fitness was at most 0.5.

For the variant C5U A21G, the yeast fitness was found to be 0.981.

Regarding C5U A15G A20U, the yeast fitness is 0.662. The figure for C5U A15C A36U A65C is at most 0.5. The figure for C5U C11U U32C C49U is 0.537. The figure for C5U A42U A69U is 0.728. Consider C5U A20C G44C, for which the yeast fitness was determined as 0.573. Regarding C5U A20G U47C, the yeast fitness is at most 0.5. The figure for C5U C11U A15G C34U G44C U47G is at most 0.5. The figure for C5U A15U C29U C31U C34U C66A is at most 0.5.

For the variant C5U A14G G50C C55U A57G G68A, the yeast fitness is at most 0.5. The figure for C5U A14U C30U G39C C60A is at most 0.5; for C5U A15U C29U C31U C34U G48C G68A it is at most 0.5.

Turning to C5U C11U G25C, the yeast fitness is 0.694. For C5U A37G U47G A69G, the yeast fitness is at most 0.5.

C5U A15G A20U A42G G63A: the yeast fitness is at most 0.5.

For the variant C5U A42U A43G, the yeast fitness was 0.63. For the variant C5U A20G C31G U47C G48C, the yeast fitness was at most 0.5.

On to C5U C11A A21C C27G G68C, for which the yeast fitness was at most 0.5.

As to C5U A20G A37G, the yeast fitness is 0.524. The figure for C5G U47C is 0.745. The figure for C5G U47G is 0.611. For C5U A36C, the yeast fitness is 0.69. The figure for C5U A36U is 0.632; for C5U A36G it is 1. For C5U A42G C49U A65C, the yeast fitness was at most 0.5.

Turning to C5U A40U G44A C61A, the yeast fitness was at most 0.5. Take C5U C11A U26A C29U C30A C31U: the yeast fitness is at most 0.5. The figure for C5G U59G A65G is 0.614; for C5U C11G U32A U35G C55A C61G it is at most 0.5. The figure for C5U C11G U19G C24G C30U is 0.547.
